Measurements from ChEMBL document CHEMBL1158842, “Antiproliferative triterpene saponins from Entada africana” (J Nat Prod, 2006).

What was measured:
WEHI-164 = assay: Antiproliferative activity against mouse WEHI164 cells after 72 hrs by MTT conversion assay; format: functional, cell-based
Method in brief: (§1)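 Cells (3.4 × 10^4 per well) adhered 2 h at 37 °C, 5% CO2; medium replaced with fresh medium and 1:4 serial dilutions of test compound added, then incubated 72 h; 6-mercaptopurine serial dilutions in some experiments. Viability by MTT conversion, OD read at 620 nm; % dead cells = 100 − (OD treated/OD control) × 100.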

J774.A1 = assay: Antiproliferative activity against mouse J774A1 cells after 72 hrs by MTT conversion assay; format: cell-based; settings: J774.A1, 72 h; method in brief: as §1
HEK293 = assay: Antiproliferative activity against HEK293 cells after 72 hrs by MTT conversion assay; format: cell-based, Homo sapiens; method in brief: as §1
[1] = Mus musculus, WEHI-164, 72 h, read-out: IC50
[2] = Homo sapiens, HEK293, 72 h, read-out: IC50

Row | SMILES | IC50 (WEHI-164; [1]) | IC50 (J774.A1) | IC50 (HEK293; [2]) | IC50 (WEHI-164; wehi-164) | IC50 (HEK293; hek293)
1 | C=C[C@@](C)(O)CC/C=C(\C)C(=O)O[C@@H]1[C@@H](OC(=O)/C=C/c2ccccc2)[C@H](O[C@H]2[C@H](O)[C@@H](COC(C)=O)O[C@@H](OC(=O)[C@]34CCC(C)(C)C[C@H]3C3=CC[C@@H]5[C@@]6(C)CC[C@H](O[C@@H]7O[C@H](CO[C@@H]8OC[C@H](O)[C@H](O[C@@H]9OC[C@@H](O)[C@H](O)[C@H]9O)[C@H]8O)[C@@H](O[C@@H]8O[C@H](CO)[C@@H](O)[C@H](O)[C@H]8O)[C@H](O)[C@H]7NC(C)=O)C(C)(C)[C@@H]6CC[C@@]5(C)[C@]3(C)C[C@H]4O)[C@@H]2O[C@@H]2OC[C@@H](O)[C@H](O[C@@H]3OC[C@](O)(CO)[C@H]3O)[C@H]2O)OC[C@H]1O | 380 nM | 840 nM | 360 nM | – | –
2 | CC(=O)N[C@H]1[C@H](O[C@H]2CC[C@]3(C)[C@H]4CC=C5[C@@H]6CC(C)(C)CC[C@]6(C(=O)O[C@@H]6O[C@H](COC(C)=O)[C@@H](O)[C@H](O[C@@H]7OC[C@@H](O)[C@H](O)[C@H]7O)[C@H]6O[C@@H]6OC[C@@H](O)[C@H](O[C@@H]7OC[C@](O)(CO)[C@H]7O)[C@H]6O)[C@H](O)C[C@@]5(C)[C@]4(C)CC[C@H]3C2(C)C)O[C@H](CO[C@@H]2OC[C@H](O)[C@H](O[C@@H]3OC[C@@H](O)[C@H](O)[C@H]3O)[C@H]2O)[C@@H](O[C@@H]2O[C@H](CO)[C@@H](O)[C@H](O)[C@H]2O)[C@@H]1O | – | 2900 nM | – | Not Traceable | Not Traceable
3 | CC(=O)N[C@H]1[C@H](O[C@H]2CC[C@]3(C)[C@H]4CC=C5[C@@H]6CC(C)(C)CC[C@]6(C(=O)O[C@@H]6O[C@H](CO)[C@@H](O)[C@H](O[C@@H]7OC[C@@H](O)[C@H](O)[C@H]7O)[C@H]6O[C@@H]6OC[C@@H](O)[C@H](O[C@@H]7OC[C@](O)(CO)[C@H]7O)[C@H]6O)[C@H](O)C[C@@]5(C)[C@]4(C)CC[C@H]3C2(C)C)O[C@H](CO[C@@H]2OC[C@H](O)[C@H](O[C@@H]3OC[C@@H](O)[C@H](O)[C@H]3O)[C@H]2O)[C@@H](O[C@@H]2O[C@H](CO)[C@@H](O)[C@H](O)[C@H]2O)[C@@H]1O | – | 1200 nM | – | Not Traceable | Not Traceable
4 | CC(=O)N[C@H]1[C@H](O[C@H]2CC[C@]3(C)[C@H]4CC=C5[C@@H]6CC(C)(C)CC[C@]6(C(=O)O[C@@H]6O[C@H](COC(C)=O)[C@@H](O)[C@H](O[C@@H]7OC[C@@H](O)[C@H](O)[C@H]7OC(=O)/C=C/c7ccccc7)[C@H]6O[C@@H]6OC[C@@H](O)[C@H](O[C@@H]7OC[C@](O)(CO)[C@H]7O)[C@H]6O)[C@H](O)C[C@@]5(C)[C@]4(C)CC[C@H]3C2(C)C)O[C@H](CO[C@@H]2OC[C@H](O)[C@H](O[C@@H]3OC[C@@H](O)[C@H](O)[C@H]3O)[C@H]2O)[C@@H](O[C@@H]2O[C@H](CO)[C@@H](O)[C@H](O)[C@H]2O)[C@@H]1O | 940 nM | 980 nM | 560 nM | – | –
5 | C=C[C@@](C)(O)CC/C=C(\C)C(=O)O[C@@H]1[C@@H](OC(=O)/C=C/c2ccccc2)[C@H](O[C@H]2[C@H](O)[C@@H](COC(C)=O)O[C@@H](OC(=O)[C@]34C[C@H](O)C(C)(C)C[C@H]3C3=CC[C@@H]5[C@@]6(C)CC[C@H](O[C@@H]7O[C@H](CO[C@@H]8OC[C@H](O)[C@H](O[C@@H]9OC[C@H](O)[C@H](O)[C@H]9O)[C@H]8O)[C@@H](O[C@@H]8O[C@H](CO)[C@@H](O)[C@H](O)[C@H]8O)[C@H](O)[C@H]7NC(C)=O)C(C)(C)[C@@H]6CC[C@@]5(C)[C@]3(C)C[C@H]4O)[C@@H]2O[C@@H]2OC[C@@H](O)[C@H](O[C@@H]3OC[C@](O)(CO)[C@H]3O)[C@H]2O)OC[C@H]1O | 2700 nM | 3000 nM | 2800 nM | – | –
6 | CC(=O)N[C@H]1[C@H](O[C@H]2CC[C@]3(C)[C@H]4CC=C5[C@@H]6CC(C)(C)[C@@H](O)C[C@]6(C(=O)O[C@@H]6O[C@H](COC(C)=O)[C@@H](O)[C@H](O[C@@H]7OC[C@@H](O)[C@H](O)[C@H]7O)[C@H]6O[C@@H]6OC[C@@H](O)[C@H](O[C@@H]7OC[C@](O)(CO)[C@H]7O)[C@H]6O)[C@H](O)C[C@@]5(C)[C@]4(C)CC[C@H]3C2(C)C)O[C@H](CO[C@@H]2OC[C@H](O)[C@H](O[C@@H]3OC[C@@H](O)[C@H](O)[C@H]3O)[C@H]2O)[C@@H](O[C@@H]2O[C@H](CO)[C@@H](O)[C@H](O)[C@H]2O)[C@@H]1O | 2000 nM | 2200 nM | 3900 nM | – | –
7 | C=C[C@](C)(O)CC/C=C(\C)C(=O)O[C@@H]1[C@@H](O)[C@H](O[C@H]2[C@H](O)[C@@H](COC(C)=O)O[C@@H](OC(=O)[C@]34CCC(C)(C)C[C@H]3C3=CC[C@@H]5[C@@]6(C)CC[C@H](O[C@@H]7O[C@H](CO[C@@H]8OC[C@H](O)[C@H](O[C@@H]9OC[C@@H](O)[C@H](O)[C@H]9O)[C@H]8O)[C@@H](O[C@@H]8O[C@H](CO)[C@@H](O)[C@H](O)[C@H]8O)[C@H](O)[C@H]7NC(C)=O)C(C)(C)[C@@H]6CC[C@@]5(C)[C@]3(C)C[C@H]4O)[C@@H]2O[C@@H]2OC[C@@H](O)[C@H](O[C@@H]3OC[C@](O)(CO)[C@H]3O)[C@H]2O)OC[C@H]1O | 490 nM | 520 nM | 270 nM | – | –
8 | C=C[C@](C)(O)CC/C=C(\C)C(=O)O[C@@H]1[C@@H](O)[C@H](O[C@H]2[C@H](O)[C@@H](COC(C)=O)O[C@@H](OC(=O)[C@]34C[C@H](O)C(C)(C)C[C@H]3C3=CC[C@@H]5[C@@]6(C)CC[C@H](O[C@@H]7O[C@H](CO[C@@H]8OC[C@H](O)[C@H](O[C@@H]9OC[C@@H](O)[C@H](O)[C@H]9O)[C@H]8O)[C@@H](O[C@@H]8O[C@H](CO)[C@@H](O)[C@H](O)[C@H]8O)[C@H](O)[C@H]7NC(C)=O)C(C)(C)[C@@H]6CC[C@@]5(C)[C@]3(C)C[C@H]4O)[C@@H]2O[C@@H]2OC[C@@H](O)[C@H](O[C@@H]3OC[C@](O)(CO)[C@H]3O)[C@H]2O)OC[C@H]1O | 100 nM | 31 nM | 250 nM | – | –
9 | CC(=O)N[C@H]1[C@H](O[C@H]2CC[C@]3(C)[C@H]4CC=C5[C@@H]6CC(C)(C)CC[C@]6(C(=O)O[C@@H]6O[C@H](COC(C)=O)[C@@H](O)[C@H](O[C@@H]7OC[C@@H](O)[C@H](O)[C@H]7O)[C@H]6O[C@@H]6OC[C@@H](O)[C@H](O[C@@H]7OC[C@](O)(CO)[C@H]7O)[C@H]6O)[C@H](O)C[C@@]5(C)[C@]4(C)CC[C@H]3C2(C)C)O[C@H](CO[C@@H]2OC[C@H](O)[C@H](O[C@@H]3OC[C@H](O)[C@H](O)[C@H]3O)[C@H]2O)[C@@H](O[C@@H]2O[C@H](CO)[C@@H](O)[C@H](O)[C@H]2O)[C@@H]1O | – | 3100 nM | – | Not Traceable | Not Traceable
